For one assay, the target named is T1, wt Bid (Mus musculus, UniProt P70444).
T1 sequence (P70444 1-195): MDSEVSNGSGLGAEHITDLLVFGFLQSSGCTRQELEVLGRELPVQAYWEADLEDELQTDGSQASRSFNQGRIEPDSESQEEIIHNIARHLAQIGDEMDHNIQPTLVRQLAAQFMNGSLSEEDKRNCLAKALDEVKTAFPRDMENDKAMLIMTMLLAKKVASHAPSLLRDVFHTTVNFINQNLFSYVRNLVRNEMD
Kind of assay: ADIFAB fluorescence quenching. It is filed as binding. The note with it: recombinant mouse wt Bid, ADIFAB 0.2 μM, room temperature. In outline:
(§1)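 Recombinant N-terminal His6-tagged mouse Bid was expressed in E. coli BL21(DE3)pLysS and purified on a chelating affinity column. ADIFAB at 0.2 μM in 10 mM Tris pH 8.0, 0.15 M NaCl, 1 mM EGTA was run alone or with Bid at 22–24 °C. Lipid ligand was titrated with excitation at 390 nm and emission read at 410–610 nm. Kd was taken from Stern–Volmer (F0/F) slopes.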

A further assay addresses T2, Bid K157E (Mus musculus, UniProt P70444, K157E).
T2 sequence (P70444 1-195 K157E): T1 sequence (P70444 1-195) with K157E
As to the kind of experiment: ADIFAB fluorescence quenching. In kind it is binding. The note with it: recombinant mouse Bid K157E mutant, ADIFAB 0.2 μM, room temperature. Put shortly: as §1

Another assay deals with T3, Bid R187E (Mus musculus, UniProt P70444, R187E).
T3 sequence (P70444 1-195 R187E): T1 sequence (P70444 1-195) with R187E
As to the kind of experiment: ADIFAB fluorescence quenching. The note with it: recombinant mouse Bid R187E mutant, ADIFAB 0.2 μM, room temperature. In kind it is binding. Put shortly:
as §1

Another assay deals with mouse liver mitochondria. As to the kind of experiment: Cell-free assay of cytochrome c release from isolated mitochondria. It is filed as biochemical. The note with it: for release of cytochrome c: 200 nM full-length recombinant Bid protein, no exogenous lysolipids, 15 min. Put shortly:
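They were incubated 15 min at 22 °C with 200 nM recombinant full-length mouse Bid plus 2 μM LPC-C16 added from ethanol, then pelleted. Supernatant cytochrome c was immunoblotted and quantified by densitometry (n=3, t-test), with controls of 500 μM LPC-C16 and no Bid.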

The test system of assay [1] is FSK7 mouse mammary epithelial cells. Kind of assay: Anoikis of mammary epithelial cells expressing YFP-tagged Bid. It is filed as cell-based. The note with it: FL Bid YFP over-expressed, 5 h detached. Put shortly:
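FSK7 cells were grown in DMEM/F-12 with 5 ng/ml EGF, 5 μg/ml insulin and 2% FCS at 37 °C, 5% CO₂. They were lipofected with C-terminal YFP-tagged full-length Bid or YFP alone. At 18 h post-transfection cells were detached onto polyHEMA for 5 h, cytospun, PFA-fixed and Hoechst-stained. Apoptosis was scored by nuclear morphology as mean ± SEM.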

Substitutions are numbered along the chain they refer to. Names and notes keep the numbering of the source.

As a reminder, the Kd is the constant that tells how readily two partners part at equilibrium.

Regarding `CCCCCCCCCCCCCCCC(=O)OC[C@@H](O)COP(=O)([O-])OCC[N+](C)(C)C` [LPC-C16, 1-palmitoyl-LPC], the Kd on wt Bid was roughly 4000 nM; at Bid K157E, roughly 4000 nM; on Bid R187E, 5500 nM. For the same molecule, the “enhancement of cytochrome c release” value with mouse liver mitochondria (2 μM LPC-C16 with 200 nM K157E FL Bid) is given as “much stronger enhancement”. In addition, the “increase in capacity of releasing cytochrome c” value in the assay with mouse liver mitochondria (2 μM LPC-C16 with 200 nM R187E FL Bid) and in the assay with mouse liver mitochondria (2 μM LPC-C16 with 200 nM wt FL Bid) was roughly 2 fold throughout.
Turning to `CCCCCCCC/C=C\CCCCCCCC(=O)OC[C@@H](O)COP(=O)(O)OCC(O)CO` (stereo partly drawn) [LPG-C18, 1-oleyl-LPG], the Kd at wt Bid came to 80 nM; at Bid K157E, 200 nM; at Bid R187E, 100 nM.
For the molecule monolysocardiolipin [MCL], the Kd on wt Bid is 1300 nM; at Bid K157E it was 1800 nM; at Bid R187E, roughly 1400 nM.

B1: wt Bid: recombinant full-length wild type mouse Bid with N-terminal six-histidine tag (protein, UniProt P70444 1-195, looked up)
chain: T1 sequence (P70444 1-195)
modifications: full-length N-terminal His6 tag
Take B1: the “release of cytochrome c” value with mouse liver mitochondria is given as “some release of cytochrome c”.

B2: R187E Bid YFP: C-terminal YFP-tagged full-length mouse Bid R187E expressed by transfection (protein, UniProt P70444 1-195, looked up, variant R187E)
chain: T1 sequence (P70444 1-195) with R187E
modifications: full-length C-terminal YFP tag
B2: in assay [1], the “sensitisation to anoikis compared with wt Bid” value is given as “no difference”.

B3: K157E Bid: recombinant mouse Bid, lysine 157 replaced by glutamic acid (protein, UniProt P70444 1-195, looked up, variant K157E)
BH3-interacting domain death …: T1 sequence (P70444 1-195) with K157E
B3: the “release of cytochrome c” value in the assay with mouse liver mitochondria was “did not release cytochrome c”.

B4: wt Bid YFP: C-terminal YFP-tagged full-length wild type mouse Bid expressed by transfection (protein, UniProt P70444 1-195, looked up)
chain: T1 sequence (P70444 1-195)
modifications: full-length C-terminal YFP tag
As to B4, the “apoptosis (cell death) after detachment” value in assay [1] (nuclear morphology) is “around 85%”.

B5: K157E Bid YFP: C-terminal YFP-tagged full-length mouse Bid K157E expressed by transfection (protein, UniProt P70444 1-195, looked up, variant K157E)
chain: T1 sequence (P70444 1-195) with K157E
modifications: full-length C-terminal YFP fusion
In the case of B5, the “sensitisation to anoikis compared with wt Bid” value in assay [1] is listed as “no difference”.

B6: R187E Bid: recombinant mouse Bid, arginine 187 replaced by glutamic acid (protein, UniProt P70444 1-195, looked up, variant R187E)
BH3-interacting domain death …: T1 sequence (P70444 1-195) with R187E
In the case of B6, the “release of cytochrome c” value in the assay with mouse liver mitochondria is “some release of cytochrome c”.

The record behind these values is paper PMC2822702 (Biochimica et biophysica acta, 2009).
